CSN inh = inhibitors of CSN-mediated cullin deneddylation, primary screen, biochemical, fluorescence polarization, uHTS | Purified CSN, SCF-Nedd8-OG deneddylation | inhibition, % at 12.5 µM | 0.38% of 360,000 active;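 active means pattern-corrected inhibition above about 35%, with an unprinted fluorescence ratio check between 0.5 and 1.5, limit read from the data, passing the limit was not always enough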;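 further: 0% = enzyme with substrate and 100% = substrate without enzyme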
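Material: purified human Csn5 enzyme expressed in HEK293T cells / Medium: Tris buffer pH 7.5, NaCl, DTT, Tween-20, trehalose, ovalbumin / Compound dosing: 12.5 µM single point / Schedule: 90 min incubation of compound, enzyme and substrate at room temperature / Signal: fluorescence polarization of the substrate / Control set: no-enzyme wells high, enzyme-with-substrate wells low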
Tb MetRS inh = T. brucei MetRS inhibitors, primary screen, biochemical, luminescence. inhibition, % at 11.9 µM. methionyl-tRNA synthetase (Trypanosoma brucei brucei). 0.4% of 360,000 active. purified T. brucei MetRS, ATP depletion, Kinase-Glo luminescence;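 active means inhibition above a per-plate cutoff of the control wells' mean inhibition plus 3 SD, cut at about 5.5% in these data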;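 further: 0% = DMSO wells median and 100% = median of wells with control inhibitor compound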
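System: purified T. brucei MetRS enzyme / Detection: Kinase-Glo luciferase luminescence reporting remaining unconsumed ATP / Medium: HEPES buffer with MgCl2, KCl, DTT, spermine, BSA, pyrophosphatase / Replication: singlicate, one well per compound / Evaluation: percent inhibition relative to median high and low control wells / Schedule: 2 h aminoacylation at 25 °C after 15 min preincubation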
IDE act = human IDE activators in live cells, primary screen, fluorescence polarization, HEK cells, FAbeta-B substrate. FAbeta-B cleavage; 0% vehicle, 100% cell-free pure enzyme wells. Insulin-degrading enzyme (Homo sapiens), P14735. 0.073% of 340,000 active. AID 493087, 2011. activation, % at 5.96 µM;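 active means activation above the mean of all tested compounds plus 3 SD, set per screening campaign, cut at about 17% in these data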
TPT1 inhibitor = Candida albicans TPT1 enzyme inhibitors, primary screen, biochemical, fluorescence polarization | tRNA 2'-phosphotransferase TPT1 (Candida albicans SC5314) | inhibition, % at 5 µM | 0.81% of 300,000 active | AID 1962, 2009 | recombinant caTPT1, FP RNA substrate dephosphorylation;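 active means inhibition above the mean of all tested compounds plus 3 SD, set per screening campaign, cut at about 24% in these data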;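 further: plate controls were DMSO alone for no effect and ferristatin control at 100 nM for full effect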
IDE cell inh = human IDE inhibitors in live cells, primary screen, fluorescence polarization, HEK cells, FAbetaB substrate. Insulin-degrading enzyme (Homo sapiens), P14735. FAbetaB cleavage. inhibition, % at 5.59 µM. 0.41% of 320,000 active. AID 434962, 2010;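 active means percent inhibition above the average of all tested compounds plus 3 SD, set per screening campaign, cut at about 16% in these data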;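 further: IDE supplied by intact live HEK cells; FP after avidin binding of uncleaved biotin substrate so inhibition keeps polarization high; 0% = DMSO wells and 100% = 60 µM reference IDE inhibitor Ii1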
HNF4A DNA FP = change in binding of human HNF4A to DNA, primary screen, biochemical, fluorescence polarization, FITC-DNA | activity change, % at 10 µM | 0.3% of 360,000 active | 1 h | Hepatocyte nuclear factor 4-alpha (Homo sapiens), P41235; in the data active means activity change above about 30%, passing the limit was not always enough
Target sequence (P41235 whole entry, looked up): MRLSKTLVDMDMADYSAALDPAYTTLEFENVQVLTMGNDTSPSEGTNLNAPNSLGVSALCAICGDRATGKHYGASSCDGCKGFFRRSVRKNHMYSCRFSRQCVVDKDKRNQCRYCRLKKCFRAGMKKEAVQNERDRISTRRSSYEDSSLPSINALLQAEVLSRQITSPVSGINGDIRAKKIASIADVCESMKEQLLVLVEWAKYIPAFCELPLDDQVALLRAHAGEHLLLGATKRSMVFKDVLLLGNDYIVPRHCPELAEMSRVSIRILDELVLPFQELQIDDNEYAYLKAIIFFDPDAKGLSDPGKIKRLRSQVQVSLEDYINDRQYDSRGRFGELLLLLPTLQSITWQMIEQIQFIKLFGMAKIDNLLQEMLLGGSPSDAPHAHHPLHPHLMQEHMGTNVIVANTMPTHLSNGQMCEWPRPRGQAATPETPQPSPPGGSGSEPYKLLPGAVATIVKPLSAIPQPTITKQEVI
CSN5 deneddyl = Csn5 deneddylation inhibitors, confirmation, biochemical, fluorescence polarization, single concentration, SCF-Nedd8OG substrate. Csn5 deneddylation of SCF-Nedd8OG, 90 min. 62% of 540 active. inhibition, % at 16.6 µM. AID 720654, 2013. shares compounds with CSN inh; in the data active means inhibition above about 50%;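 further: 0% = DMSO with enzyme and 100% = no enzyme wells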
MMP2 cntr CSN = MMP-2 protease inhibition counter-screen, confirmation, counter-screen for CSN deneddylation inhibitor project, biochemical, fluorescence, single concentration. shares compounds with CSN inh. recombinant MMP-2, FRET substrate fluorescence, 60 min. inhibition, % at 16.6 µM. 33% of 540 active;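 active means corrected plate-normalized z-score of 5 or more, or -5 or less, or inhibition of 15% or more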;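 further: plate controls were DMSO wells with enzyme for no effect and buffer wells lacking MMP-2 for full effect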
Thrombin cntr = blocks bovine thrombin in a CSN deneddylation counter-screen. shares compounds with CSN inh. bovine thrombin cleavage of Ub4-pepOG, fluorescence polarization. inhibition, % at 16.6 µM. 49% of 540 active;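 active means inhibition at or above a set limit, with a fluorescence interference ratio between 0.5 and a set maximum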
Numbers without * were called inactive. Compounds with a hit are over-represented: about 1.7% of the library has one in this group of screens.

For O=[N+]([O-])c1ccc(N/N=C/c2sc(N3CCOCC3)nc2-c2ccccc2)c(S(=O)(=O)Nc2ccccc2Cl)c1 the results were CSN inh 51.5*, Tb MetRS inh -0.4, IDE act 0.6, HNF4A DNA FP 60.3*, CSN5 deneddyl 82.9*, MMP2 cntr CSN -3.6 and Thrombin cntr 36.1*.
COc1cc(OC)c(-c2c3cc(O)c(=O)cc-3oc3cc(O)c(O)cc23)cc1OC was read as CSN inh 80.5*, Tb MetRS inh -1.0, IDE act 40.7*, TPT1 inhibitor 5.5, IDE cell inh -54.9, HNF4A DNA FP -89.8, MMP2 cntr CSN active and Thrombin cntr -84.3.
For Nc1c(/C=C2/C=CC(=O)C(O)=C2)c(=O)nc2sc(CC(=O)N3CCCC3)nn12 the results were CSN inh 39.4*, Tb MetRS inh -0.1, IDE act -12.1, TPT1 inhibitor 5.3, IDE cell inh 2.7, HNF4A DNA FP -2.1, CSN5 deneddyl 25.2, MMP2 cntr CSN 35.8* and Thrombin cntr 37.1*.
Screening CN1/C(=C/C=C(C#N)C#N)C(C)(C)c2ccccc21 returned CSN inh -105.1, Tb MetRS inh -1.3, IDE act -2.6, TPT1 inhibitor 12.9, IDE cell inh -4.5 and HNF4A DNA FP -96.2.
Screening CCN1/C(=C/c2ccc3cc(C)ccc3[n+]2CC)Sc2cc(C)c(C)cc21 returned CSN inh 50.2*, Tb MetRS inh 0.3, IDE act -227.4, HNF4A DNA FP 106.9*, CSN5 deneddyl 29.5, MMP2 cntr CSN 7.0 and Thrombin cntr 42.6.
For COCCN(Cc1ccc(OC)cc1)c1c(C)nc2ccc(C(=O)NCCc3c[nH]c4ccccc34)cn12 the results were CSN inh 1.0, Tb MetRS inh -0.3 and HNF4A DNA FP 3.4.
`CC1=NN(c2nc(N)nc(/C(C#N)=C/c3ccc([N+](=O)[O-])o3)n2)C(C)(C)C1` gave CSN inh 42.3*, Tb MetRS inh -0.2, IDE act 3.1, HNF4A DNA FP 96.4*, CSN5 deneddyl 95.8*, MMP2 cntr CSN 1.2 and Thrombin cntr 12.2.
`COc1cc2sc3cc(NCC[C@@H]4CCCN4C)ccc3c(=O)c2cc1OC` gave CSN inh 36.4*, Tb MetRS inh -0.6, IDE act -1.6, IDE cell inh 1.5, HNF4A DNA FP 20.9, CSN5 deneddyl 109.3*, MMP2 cntr CSN 8.0 and Thrombin cntr -14.6.
`COc1ccc(O)c(/C=N/NC(=O)c2c(C)nnn2-c2nonc2N)c1` gave CSN inh 87.8*, Tb MetRS inh -0.4, IDE act 5.5, TPT1 inhibitor -5.5, IDE cell inh 1.5, HNF4A DNA FP 41.4*, CSN5 deneddyl -7.8, MMP2 cntr CSN 33.3* and Thrombin cntr 7.7.
Screening CC[n+]1ccccc1/C=C1\Sc2ccc(C)cc2N1C returned CSN inh 4.1, Tb MetRS inh -1.3, IDE act 4.1, TPT1 inhibitor 9.9, IDE cell inh 2.3 and HNF4A DNA FP 1.4.
Screening Cc1noc(C)c1C(=O)NC(C)C12CC3CC(CC(C3)C1)C2 (stereo not given) returned CSN inh 1.6, Tb MetRS inh -0.8, IDE act 1.1, TPT1 inhibitor -3.7, IDE cell inh -2.3 and HNF4A DNA FP 1.8.

Assay outcomes deposited in PubChem by several laboratories.
